Assay outcomes deposited in PubChem by several laboratories.
PREPL inhibitor: PREPL enzyme inhibitors, primary screen, biochemical, fluorescence polarization. Prolyl endopeptidase-like (Homo sapiens), Q4J6C6. recombinant PREPL, fluorescence polarization activity-based probe. inhibition, % at 5.96 µM. hit rate 0.68% among 320,000. AID 2751, 2010; in the data active means inhibition above about 43%
NTR1 ag: agonists of human NTR1, primary screen, imaging, U2OS cells, beta-arrestin-GFP, high content | NTR1-U2OS beta-arrestin-GFP spot imaging, agonist mode | hit rate 0.17% among 330,000 | activation, % at 20 µM;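 active means activation at or above 40% of the spot to cytoplasm intensity ratio, with at least 20 cells analyzed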
MC4R antag cAMP: MC4R antagonists of cAMP signaling, primary screen, cell-based, TR-FRET, antagonist arm of biased-ligand search; hit rate 0.48% among 360,000; MC4R-expressing cells, MTII-stimulated cAMP, LANCE TR-FRET; Melanocortin receptor 4 (Homo sapiens), P32245; inhibition, % at 6.5 µM;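 active means inhibition above its plate's cutoff, the mean of tested wells on that plate plus 3 SD, cut at about 29% in these data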
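Assay system: U2OS-MC4R stable cell line; Also added: Melanotan II; Technique: Eu-cAMP/anti-cAMP TR-FRET, emission 671 nm; Times: 30-min compound, 1-h challenge, 1-h detection, room temperature.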
MC4R barr agon: MC4R agonists recruiting beta-arrestin, primary screen, cell-based, luminescence, agonist arm of biased-ligand search | U2OS MC4R beta-arrestin complementation; percent of melanotan II response, DMSO zero | activation, % at 8.9 µM | hit rate 0.98% among 360,000 | AID 540308, 2011;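 active means activation above a per-plate cutoff, the mean activation of sample wells on that plate plus 3 SD, cut at about 8% in these data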
m5-HT2A agonist: mouse Htr2a agonists via beta-arrestin recruitment, primary screen, cell-based, luminescence; hit rate 0.66% among 360,000; activation, % at 7.6 µM; CHO-K1 mHTR2A beta-arrestin complementation; percent of 30 µM serotonin response; AID 624169, 2012; 5-hydroxytryptamine receptor 2A (Mus musculus), P35363;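 active means activation above a run cutoff, the mean activation of all tested compounds plus 3 SD, cut at about 14% in these data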
Lipid droplet: inhibitors of hepatocyte lipid droplet formation, primary screen, imaging, high-throughput imaging, BODIPY stain. AML12 mouse hepatocytes, oleate lipid droplets. hit rate 0.4% among 240,000. inhibition, % at 6.5 µM;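 active means lipid droplet intensity inhibited by at least 50%, with more than 500 cells counted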
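material = mouse AML12 hepatocyte cell line, fixed after treatment | also added = 100 µM oleic acid challenge | doses = compound at 6.5 µM only | schedule = overnight exposure | technique = Image-based BODIPY and DAPI two-channel analysis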
MC4R barr ag: MC4R beta-arrestin agonists, retest, confirmation, cell-based, luminescence, U2OS; shares compounds with MC4R barr agon; U2OS MC4R beta-arrestin recruitment; scaled DMSO 0%, Melanotan II 100%; activation, % at 8.9 µM; hit rate 31% among 2,400;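 active means mean activation across replicates above the hit cutoff set in the earlier primary screen, cut at about 8% in these data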
MOR-DOR barr ag: agonists of MOR-DOR heterodimerization, counter-screen for MC4R biased agonist project, cell-based, luminescence. shares compounds with MC4R barr agon. U2OS PathHunter beta-arrestin, beta-gal luminescence; percent of deltorphin B response, DMSO zero. activation, % at 9.2 µM. hit rate 5.8% among 2,400;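 active means mean activation across replicates exceeds the hit threshold derived in the earlier primary screen, cut at about 18% in these data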
Large screens that a line does not name were inactive (follow-up assays come after a bar, where shown). An excerpt weighted towards active compounds, which were near 2.7% of everything screened.

CNC(=O)/C(C#N)=C/c1ccc(-c2nc3ccccc3s2)o1	MC4R barr agon 38.1 | MC4R barr ag inactive | MOR-DOR barr ag inactive
O=C(Nc1ccc(O)c(-c2nc3ccccc3s2)c1)c1cccs1	MC4R barr agon 24 | MC4R barr ag inactive | MOR-DOR barr ag inactive
O=Cc1ccc(OC2OCCOC2Oc2ccc(C=O)cc2)cc1 (stereo unspecified)	none
OCCc1ccc(O)cc1	none (no result: Lipid droplet)
O=C(COc1ccc2cc(-c3ccccc3)c(=O)oc2c1)NCC1CCC(C(=O)O)CC1 (stereo unspecified)	none
CC(=O)Nc1sc(C)c(C)c1C(=O)OCC(=O)N(CC(C)C)c1c(N)n(Cc2ccccc2)c(=O)[nH]c1=O	none (no result: Lipid droplet)
CCCCc1nc2sc3c(SCC(=O)NCc4ccco4)ncnc3c2c2c1CCC2	MC4R barr agon 13.6 (no result: Lipid droplet) | MC4R barr ag inactive | MOR-DOR barr ag inactive
O=C(COC(=O)c1cc(-c2ccccc2)nc2ccccc12)Nc1ccc2c(c1)OCO2	MC4R barr agon 15.7 | MC4R barr ag inactive | MOR-DOR barr ag inactive
Cc1ccc(S(=O)(=O)N2CCC3(CC2)CC(=O)c2ccccc2O3)cc1	none (no result: Lipid droplet)
Cc1ccc(C(=O)NCC(=O)OC2CCCCC2=O)cc1C (stereo unspecified)	none (no result: Lipid droplet)
OC(c1ccc(-c2ccccc2)cc1)c1ncc(-c2cccc(F)c2)[nH]1 (stereo unspecified)	none (no result: PREPL inhibitor, NTR1 ag, Lipid droplet)
Cc1ccc2cc3c(NC(=O)c4ccco4)nn(CC(C)C)c3nc2c1	MC4R barr agon 13 (no result: Lipid droplet) | MC4R barr ag inactive | MOR-DOR barr ag inactive
COc1ccc([C@H]2C[C@@H](O)[C@H](n3cc(-c4ccc(F)cc4)nn3)CN2CC2CCCCC2)cc1	MC4R barr agon 14 (no result: PREPL inhibitor, NTR1 ag, Lipid droplet) | MC4R barr ag inactive | MOR-DOR barr ag inactive
Cc1ccc(NC(=O)C2CCN(S(=O)(=O)c3ccc4ccccc4c3)CC2)nc1	none (no result: PREPL inhibitor, Lipid droplet)
Cc1ccc(NC(=O)CCN2C(=O)c3cccc4cccc(c34)C2=O)cc1	MC4R barr agon 19 | MC4R barr ag inactive | MOR-DOR barr ag inactive
O=C1COc2ccc(S(=O)(=O)N3CCC(C(=O)NCc4ccc(F)cc4)CC3)cc2N1	none
O=C(CCn1cnc2ccccc2c1=O)Nc1nc(-c2ccc(Br)cc2)cs1	MC4R barr agon 11 | MC4R barr ag inactive | MOR-DOR barr ag 35
CCOC(=O)[C@H]1[C@H]2COc3ccc(OC)cc3[C@@H]2N2C(=O)CN(CCc3c[nH]c4ccccc34)C(=O)[C@@]12C	none (no result: Lipid droplet)
CCOc1cc(/C=N/NC(=O)CSc2nnc(C)s2)ccc1OCc1ccccc1Cl	MC4R barr agon 11.2 | MC4R barr ag inactive | MOR-DOR barr ag inactive
CCOC(=O)CNC(=O)c1cc(-c2ccccn2)nc2c(C)c(Cl)ccc12	MC4R barr agon 29.8 (no result: Lipid droplet) | MC4R barr ag inactive | MOR-DOR barr ag inactive
COC(=O)c1cc2ccccc2c(-c2c(O)ccc3ccccc23)c1O	MC4R barr agon 17 | MC4R barr ag 13 | MOR-DOR barr ag inactive
O=C(CSc1nnc(-c2cccs2)n1-c1ccccc1)Nc1ccccc1	MC4R barr agon 11 (no result: Lipid droplet) | MC4R barr ag inactive | MOR-DOR barr ag inactive
Cc1ccc(NC(=O)CCn2cnc3ccccc3c2=O)cc1	none
C[C@]12c3[nH]c4ccccc4c3CCN1C(=O)C(CC(=O)NCc1cccc(C(F)(F)F)c1)C[C@@H]2C(=O)N1CCOCC1 (stereo partly specified)	none (no result: Lipid droplet)
